SIRT5 inh: blocks human SIRT5 desuccinylation of peptide; Q9NXA8; Purified SirT5, succinyl-peptide AMC, trypsin-coupled fluorescence; inhibition, % at 15 µM; 330,000 compounds, 1.1% hits; AID 652115; in the data active means inhibition above about 15%
Target sequence (Q9NXA8 whole entry, looked up): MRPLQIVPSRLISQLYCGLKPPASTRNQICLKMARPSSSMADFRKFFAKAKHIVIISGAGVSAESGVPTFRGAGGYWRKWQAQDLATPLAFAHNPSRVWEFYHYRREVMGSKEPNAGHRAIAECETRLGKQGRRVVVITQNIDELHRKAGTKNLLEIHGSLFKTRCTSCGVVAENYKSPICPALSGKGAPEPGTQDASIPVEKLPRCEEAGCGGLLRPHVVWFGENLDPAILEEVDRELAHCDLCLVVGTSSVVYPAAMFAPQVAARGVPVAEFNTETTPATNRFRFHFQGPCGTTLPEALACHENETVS
ERAP1 HTS inh: blocks human ERAP1 aminopeptidase activity | 340,000 compounds, 0.15% hits | inhibition, % at 10.7 µM | AID 652197 | recombinant ERAP1, Leu-AMC fluorescence, 60 min;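 active means mean replicate inhibition of at least 30%, or all replicates individually reaching that 30% level; inactive means mean below 30% and not every replicate reaching it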
CFTR F508del cor: CFTR F508del correction in bronchial cells. AID 720511. 350,000 compounds, 0.36% hits. activity (quench increase), % at 7.58 µM. CFBE cells, YFP halide quenching; stimulated with forskolin plus potentiator P3; % fluorescence drop versus neutral controls;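 active means mean added fluorescence quench of at least 8% versus neutral control, with both replicates also reaching 8%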;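 further: cells transiently co-express mutant CFTR-F508del with the halide-sensitive YFP; corrector assay measuring rescue of mutant channel to the surface after 24 h compound exposure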
S100A4 inh HTS: blocks human S100A4 binding to myosin IIA peptide; 360,000 compounds, 0.14% hits; S100A4/TAMRA-MyoIIA peptide fluorescence polarization; AID 652163; inhibition, % at 10.7 µM;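 active means mean inhibition of at least 70% across replicates, with every replicate also reaching that level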
Target sequence (P26447 whole entry, looked up): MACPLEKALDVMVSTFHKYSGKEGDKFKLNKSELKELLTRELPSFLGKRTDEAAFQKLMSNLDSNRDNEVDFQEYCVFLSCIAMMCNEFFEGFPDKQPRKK
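Test system – S100A4 monomer (human) · Compound – single-point compound testing · Schedule – 5 min incubation before reading · Probe or stimulus – TAMRA-labelled myosin IIA heavy-chain peptide probe, 5 nM · Benchmarks – neutral control DMSO, positive control TFP · Medium – Calcium-containing HEPES buffer, pH 7.2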
rRNA inh HTS: inhibitors of bacterial rRNA selective over humanized ribosomes; AID 720706; 350,000 compounds, 1.6% hits; GFP signal change (wild-type ribosome), % (concentration not given with the values); E. coli WT GFP vs humanized-ribosome RFP mutants, fluorescence, 24 h; stronger effect = lower value; DMSO median 0, no signal -100;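 active means significant combined selectivity score with lowered wild-type GFP, culture density cut under 30%, mutant RFP and density less affected; inactive means any of these conditions unmet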
Large screens that a line does not name were inactive; ! = a repeat was not active. An excerpt weighted towards active compounds, which were near 3.1% of everything screened.

CCOc1cc(/C=C2/SC(=S)N(Cc3ccccc3)C2=O)ccc1O	CFTR F508del cor inconclusive
Cc1noc(C)c1NC(=O)N1C[C@@H](O)COC[C@@H]2O[C@@H](CC(=O)NCC3CCCCC3)CC[C@H]21	none
COc1ccc(NC(=O)Nc2ccc3c(c2)C(=O)N([C@H](C)CO)C[C@H](C)[C@@H](CN(C)S(=O)(=O)c2ccccc2)OCCCC[C@@H](C)O3)cc1	none
COCCNC(=O)C[C@H]1CC[C@@H]2[C@H](COc3ccc(NC(=O)c4cc(C)on4)cc3C(=O)N2C)O1	none
CCC(=O)N1C[C@H]2[C@@H](c3ccccc31)[C@@H](CO)N2CC1CCCC1	SIRT5 inh 16
C[C@H](CO)N1C[C@H](C)[C@@H](CN(C)C(=O)Nc2ccc(C(F)(F)F)cc2)Oc2c(NS(=O)(=O)c3ccc(Cl)cc3)cccc2C1=O	none
Fc1cnc(Cl)nc1N1CCN(c2ccccc2)CC1	rRNA inh HTS -23
C[C@@H]1CN([C@@H](C)CO)C(=O)Cc2cc(NS(C)(=O)=O)ccc2O[C@@H]1CN(C)C(=O)Nc1cccc2ccccc12	none
Cc1csc2c(N3CCN(C(=O)Nc4ccccc4)CC3)ncnc12	rRNA inh HTS -27.9
C[C@H]1CN([C@@H](C)CO)C(=O)c2ccccc2-c2ccccc2CO[C@H]1CN(C)Cc1ccc(F)cc1	SIRT5 inh 23
Cc1noc(C)c1NC(=O)Nc1ccc2c(c1)C(=O)N([C@H](C)CO)C[C@@H](C)[C@H](CN(C)Cc1ccc(C(F)(F)F)cc1)OCCCC[C@@H](C)O2	none
CC(C)c1cn(CC[C@@H]2CC[C@H](NS(=O)(=O)c3ccc(Cl)cc3)[C@H](CO)O2)nn1	none
C[C@H](CO)N1C[C@H](C)[C@@H](CN(C)Cc2ccc3c(c2)OCO3)Oc2ccc(NS(=O)(=O)c3ccc(Cl)cc3)cc2CC1=O	SIRT5 inh 17.9
Cc1ccc(S(=O)(=O)N(C)C[C@H]2OCCCC[C@@H](C)Oc3ccc(NS(=O)(=O)c4c(C)noc4C)cc3C(=O)N([C@@H](C)CO)C[C@@H]2C)cc1	SIRT5 inh 17
COc1cc(C(=O)N/N=C(\C)c2ccccn2)cc(OC)c1OC	none
CCCC(=O)NC(NC(=S)Nc1ccc(N=Nc2ccccc2)cc1)C(Cl)(Cl)Cl (stereo unspecified)	CFTR F508del cor 8.6
CC1=C(C(=O)OC2CCCC2)C(c2coc3ccc(C)cc3c2=O)C2=C(CCCC2=O)N1 (stereo unspecified)	none
O=C(Nc1cc(F)ccc1F)N1CC(=O)N2[C@H](C1)[C@H](c1ccc(-c3cccc(F)c3)cc1)[C@@H]2CO	none
COc1ccc(NC(=O)Nc2ccc3c(c2)C(=O)N([C@@H](C)CO)C[C@@H](C)[C@H](CN(C)C(=O)Nc2ccccc2)O3)cc1	none
Cc1ccsc1/C=C1\SC(=S)N(CC2CCCO2)C1=O (stereo unspecified)	none
COC(=O)c1scc(S(=O)(=O)C(C)C)c1N/N=C(\C#N)C(=O)c1ccc(Cl)cc1	rRNA inh HTS -43
C=COCCNC(=O)Nc1ccc(Cl)c(Cl)c1	rRNA inh HTS -21
COc1ccc([C@H]2N[C@]3(CCCN(Cc4cccn4C)C3=O)[C@H]3C(=O)N(C)C(=O)[C@@H]23)cc1	SIRT5 inh 34.2
C[C@@H]1CN([C@H](C)CO)S(=O)(=O)c2ccc(C#Cc3ccccc3F)cc2O[C@H]1CN(C)C(=O)c1ccc2c(c1)OCO2	SIRT5 inh 35.5!
Cc1ccc(S(=O)(=O)Nc2ccc3c(c2)C(=O)N([C@H](C)CO)C[C@@H](C)[C@H](CN(C)C(=O)Nc2cccc4ccccc24)OCCCC[C@@H](C)O3)cc1	none
CO[C@@H]1CN(C)C(=O)c2cc(NC(=O)c3ccc(Oc4ccccc4)cc3)ccc2OC[C@H](C)NC[C@H]1C	SIRT5 inh 100
CCOC(=O)C1CCCCN1Cc1ccc(-c2ccccc2)cc1 (stereo unspecified)	rRNA inh HTS -29.4
Cc1ccc(C(=O)N2CCN(c3ncnc4c(C)csc34)CC2)cc1	none (no result: SIRT5 inh, ERAP1 HTS inh)
O=C(Nc1ccno1)Nc1ccc(Cl)cc1Cl	rRNA inh HTS -30
C[C@@H]1CN([C@@H](C)CO)S(=O)(=O)c2ccc(C3=CCCCC3)cc2O[C@@H]1CN(C)C(=O)Cc1ccccc1	SIRT5 inh 18
C[C@@H]1CCCCO[C@@H](CN(C)S(=O)(=O)c2cccs2)[C@@H](C)CN([C@H](C)CO)C(=O)c2cc(NC(=O)CCCN(C)C)ccc2O1	none
Cc1ccc(Nc2nnc(C)c3ccccc23)c(C)c1	none
O=C(NCC[C@@H]1CC[C@@H](NC(=O)C2CCCC2)[C@@H](CO)O1)c1cnccn1	none
COc1ccc(NC(=O)Nc2ccc3c(c2)CC(=O)N([C@H](C)CO)C[C@@H](C)[C@H](CN(C)C(=O)Nc2ccc(F)cc2)O3)cc1	none
